Source: PubChem BioAssay (several laboratories)
HUVEC inhibit = blocks proliferation of human endothelial cells. viability, % at 10 µM (by protocol). HUVEC proliferation, CellTiter-Glo luminescence, 72 h; stronger effect = lower value. actives 1.1% (n = 86,000);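 active means viability at or below 30%; inactive means viability above 30%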;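 further: 100% = median luminescence of DMSO-only cell control wells on each plate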
HCT116 PTEN-null = growth suppressors of cells with PTEN tumor suppressor deletion; viability, % at 10 µM; HCT116 PTEN-null viability, CellTiter-Glo, 60 h; stronger effect = lower value; AID 827; actives 1.2% (n = 140,000);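 active means viability at or below a set limit, 4 SD under the median of all tested compounds, cut at about 3.7% in these data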;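 further: PTEN knockout HCT116 line with beta catenin targeted HCT116 as companion control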
H69AR growth 86K = growth inhibitors of human H69AR lung tumor cells. actives 6% (n = 85,000). H69AR lung tumor viability, ATP luminescence, 72 h; stronger effect = lower value. viability, % at 10 µM;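 active means viability at or below 40%; inactive means viability above 40%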;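 further: multidrug resistant small cell line overexpressing MRP-1 efflux transporter; 100% = mean luminescence of untreated control wells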
HCT116 bCat-KO = beta-catenin-lacking colon tumor cell growth suppression; AID 818; viability, % at 10 µM; actives 1.5% (n = 140,000); HCT116 beta-catenin knockout viability, CellTiter-Glo, 60 h; stronger effect = lower value;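 active means viability at or under a set limit, the compound median less 4 SD, cut at about 6% in these data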;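 further: 0% = Hyamine 1622 control at 20 µM and 100% = untreated cell control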
PTK2B oligo ant = antagonists of human Pyk2 oligomerization. Q14289. Q293 cells, Pyk2 FERM NanoBiT luminescence; stronger effect = lower value. z-score (the deposit names both 25 µM and 10 µM). actives 0.83% (n = 99,000). AID 1347419;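 active means Z-score of -3 or lower, scaled per plate to the spread of control and sample wells; inactive means z-score above -3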;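 further: negative z-score means lost luminescence so less FERM oligomerization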
Target sequence (Q14289 whole entry, looked up): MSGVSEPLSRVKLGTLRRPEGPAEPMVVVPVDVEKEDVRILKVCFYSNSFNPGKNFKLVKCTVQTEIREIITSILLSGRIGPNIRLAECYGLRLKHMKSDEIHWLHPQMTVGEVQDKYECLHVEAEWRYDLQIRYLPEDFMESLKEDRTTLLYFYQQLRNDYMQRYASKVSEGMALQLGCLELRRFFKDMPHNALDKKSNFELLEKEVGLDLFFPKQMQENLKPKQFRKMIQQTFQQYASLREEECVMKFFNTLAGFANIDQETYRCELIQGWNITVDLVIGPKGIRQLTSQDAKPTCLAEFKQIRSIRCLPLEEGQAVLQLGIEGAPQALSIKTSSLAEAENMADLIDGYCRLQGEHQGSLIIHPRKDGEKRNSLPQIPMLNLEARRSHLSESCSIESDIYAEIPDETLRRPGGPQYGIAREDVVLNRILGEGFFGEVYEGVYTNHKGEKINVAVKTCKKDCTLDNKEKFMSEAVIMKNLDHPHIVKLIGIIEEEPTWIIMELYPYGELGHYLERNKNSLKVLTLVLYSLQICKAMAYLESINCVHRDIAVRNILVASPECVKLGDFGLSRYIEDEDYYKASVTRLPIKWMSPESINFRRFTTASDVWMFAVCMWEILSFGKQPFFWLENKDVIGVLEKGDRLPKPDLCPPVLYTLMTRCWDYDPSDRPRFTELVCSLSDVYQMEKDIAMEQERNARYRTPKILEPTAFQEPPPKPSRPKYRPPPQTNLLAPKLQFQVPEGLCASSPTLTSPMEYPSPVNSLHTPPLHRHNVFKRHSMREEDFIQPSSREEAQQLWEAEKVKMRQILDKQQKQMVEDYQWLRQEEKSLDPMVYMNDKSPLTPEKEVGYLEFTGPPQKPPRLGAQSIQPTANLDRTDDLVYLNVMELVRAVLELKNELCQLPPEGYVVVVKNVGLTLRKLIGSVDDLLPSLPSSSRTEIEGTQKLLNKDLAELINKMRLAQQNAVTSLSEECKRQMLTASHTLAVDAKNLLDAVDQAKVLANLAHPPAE
Fibroblast inh = blocks proliferation of human lung fibroblasts; viability, % at 10 µM; actives 1.1% (n = 85,000); LL 47 human lung fibroblast viability, ATP luminescence; stronger effect = lower value;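 active means viability at or below 50% in the single dose screen; inactive means viability above 50%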;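 further: compound exposure lasted 72 h before the ATP readout; 100% = median luminescence of untreated cell-only wells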
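Material: Human LL 47 lung fibroblast cells | Input: 1,150 cells/well | Buffer or medium: IMEM plus 15% FBS | Compound dosing: 0.1% DMSO in all compound wells | Times: Overnight cell rest, 72 h compound treatment at 37 °C | Signal: CellTiter-Glo luminescence measuring cellular ATP | Measure: % viability versus median cells-only luminescence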
* hit, by the source's call; . = not tested or not shown. Shown is part of a subset that was picked to be rich in hits.

SMILES	HUVEC inhibit	HCT116 PTEN-null	H69AR growth 86K	HCT116 bCat-KO	PTK2B oligo ant	Fibroblast inh
Clc1ccccc1CN(Cc1ccccc1)c1ncnc2nc[nH]c12	87	101	36*	95	-1.5	91
CCOCC(=O)N1CCN(c2ccc([N+](=O)[O-])cc2)CC1	.	98	.	89	0.91	.
Oc1c(C(c2ccco2)N2CCN(C(c3ccccc3)c3ccccc3)CC2)sc2ncnn12 (stereo unspecified)	88	47	33*	51	.	94
CO[C@@H]1O[C@@H]2COC(c3ccccc3)O[C@@H]2[C@@H](OC)[C@@H]1O (stereo partly specified)	100	98	103	96	-0.51	95
COc1ccc(C(NC(=O)c2cccnc2)c2cc(Cl)c3cccnc3c2O)cc1OC (stereo unspecified)	.	8	.	8	-0.59	.
Clc1ccc(-c2nnc3sc(-c4ccc(Br)o4)nn23)c(Cl)c1	.	95	.	98	0.18	.
CCOc1cc(C2C(C(=O)N3CCCCC3)=C(C)NC3=C2C(=O)CCC3)cc(Br)c1O (stereo unspecified)	87	101	93	98	1.1	98
O=C(Nc1ccc(N2CCN(C(=O)c3ccco3)CC2)cc1)c1cccc(F)c1	82	50	30*	54	1.4	99
O=C(/C=C/NNC(=O)c1cccc(Br)c1)c1cccc(Br)c1	53	59	78	63	0.11	76
CC(=O)c1ccccc1NC(=O)Cn1c(=O)cnc2ccccc21	.	79	.	67	.	.
COc1cc([N+](=O)[O-])ccc1N/C=C/C(=O)c1cccs1	29*	73	42	75	0.29	79
COc1ccc(C2C(=O)N(C3CCCCC3)CC(=O)N2C2CCCC2)cc1 (stereo unspecified)	101	78	50	76	0.09	93
CCOC(=O)C1=C(C)NC(=O)C1CC(=O)O (stereo unspecified)	.	71	.	69	.	.
COc1cc2c(cc1OC)CN(C(=S)Nc1ccc(C)cc1C)CC2	.	92	.	95	.	.
C#CC(=O)N(c1ccc(OC)c(OC)c1)C(C(=O)NC1CCCC1)c1cccs1 (stereo unspecified)	.	1.7*	.	1.3*	-2.5	.
Cc1onc(-c2c(F)cccc2Cl)c1C(=O)NC(=S)NC1CCS(=O)(=O)C1 (stereo unspecified)	.	98	.	91	0.27	.
COc1ccc(/C(O)=C/c2nc3ccccc3n(-c3ccccc3)c2=O)cc1	65	70	23*	82	0.53	96
Cn1c(=O)c2c(nc(NCc3ccco3)n2C)n(C)c1=O	102	96	90	100	0.53	102
CCC(Sc1nc2n[nH]c(C)c2c(=N)n1-c1cc(Cl)ccc1C)C(=O)N1CCOCC1 (stereo unspecified)	85	74	16*	80	-0.72	83
CN(C)CCNc1oc(COc2ccc(-c3ccccc3)cc2)nc1C#N	40	75	15*	88	-0.7	45*
CC(C)c1ccc(NC(=O)C(c2ccccc2)N2CC(=O)Nc3ccccc32)cc1 (stereo unspecified)	.	60	.	71	.	.
COc1ccccc1NC(=O)Nc1c(C)n(C)n(-c2ccccc2)c1=O	94	93	32*	100	-0.24	102
COC(=O)C1=C(CN2CCN(C)CC2)NC(=O)NC1c1cc(C)ccc1C (stereo unspecified)	85	95	.	98	0.31	93
C#CCOC(=O)c1ccc(-n2cncn2)nc1	95	99	100	86	0.68	111
C=CCNCCCCOc1ccc(OCC)cc1	103	82	84	79	-0.16	100
SMILES	HUVEC inhibit	HCT116 PTEN-null	H69AR growth 86K	HCT116 bCat-KO	PTK2B oligo ant	Fibroblast inh
Cc1nc(N/C(N)=N/S(=O)(=O)c2ccc([N+](=O)[O-])cc2)nc2ccccc12	.	82	.	84	1.4	.
COc1cc([C@H]2c3[nH]c4ccccc4c3C[C@H]3C(=O)N4[C@@H](c5cc(OC)c(OC)c(OC)c5)c5[nH]c6ccccc6c5C[C@H]4C(=O)N23)cc(OC)c1OC	.	1.8*	.	3.0*	.	.
COC(=O)c1c(NC(=O)CSc2nnc3ccccn23)sc2c1CCC2	.	90	.	87	.	.
CC1=C/C(=C\c2ccc3c(c2)OCO3)C(=O)S1	82	88	68	99	1.4	105
O=C(CC(SCc1ccco1)c1ccc(O)cc1)c1cccs1 (stereo unspecified)	74	20	13*	11	0.83	86
COc1cccc(-c2nnc3n2N=C(C(C)(C)C)CS3)c1	36	4	98	5.5*	-1.9	52
CCCn1c(NC(=O)c2ccc(Br)cc2)nc2ccccc21	74	62	32*	63	0.25	66
CCOc1ccc(NC(=O)c2cc3n(n2)C(C(F)(F)F)CC(c2ccco2)N3)cc1 (stereo unspecified)	97	93	63	72	-0.65	37*
COc1ccc(/C=N/NC(=O)c2ccc(Br)cc2)cc1Cn1cc(Cl)cn1	.	94	.	95	.	.
O=C(Nc1ccncc1)C1CCCN(S(=O)(=O)c2cccc3cccnc23)C1 (stereo unspecified)	67	23	24*	23	.	57
O=C(NCc1cccnc1)NC1(C(F)(F)F)Oc2ccccc2O1	69	69	28*	72	0.23	88
COC(=O)C1=C(C)N(C)C(C)=C(C(=O)OC)C1c1ccc(F)c(Br)c1	90	56	89	60	-3.2*	89
COc1cccc(CNC(=O)Cc2nc3nc(C)cc(C)n3n2)c1	.	88	.	93	.	.
CCCn1c(/N=C/c2cc(OC)ccc2O)nc2ccccc21	82	77	40*	80	0.11	108
COc1ccc(-c2nc3c(c(=O)[nH]c(=O)n3Cc3ccccc3)n2Cc2ccccc2)cc1	.	67	.	67	-3.1*	.
O=C1NN(c2ccc(Cl)c(Cl)c2)C(=O)/C1=C/c1cccc(OC(=O)c2cccs2)c1	51	105	5.4*	100	.	93
Cc1cc(NC(=O)CN2CCN(c3ccccc3F)CC2)nc2c1c(=O)oc1ccccc12	53	.	34*	.	.	91
NC(=O)Nc1ccc(C(=O)OCC(=O)Nc2ccc([N+](=O)[O-])cc2C(F)(F)F)cc1	.	88	.	87	.	.
COc1ccc(N(CC(=O)NC(C)C)S(=O)(=O)c2ccc(NC(C)=O)cc2)cc1	.	112	.	114	-0.06	.
CN1/C(=C/C2CC(=O)N(c3ccc([N+](=O)[O-])cc3)C2=O)C(C)(C)c2ccccc21 (stereo unspecified)	113	93	98	87	0.2	105
CN(C)CCNC(=O)/C(=C/c1ccc(-c2cccc(Cl)c2)o1)NC(=O)c1ccccc1	.	1.6*	.	1.6*	.	.
CN(C)c1oc(-c2ccc(Cl)cc2)nc1S(=O)(=O)c1ccccc1	.	94	.	96	.	.
CC1CC1C(=O)OCC(=O)NCc1ccccc1Cl (stereo unspecified)	82	101	29*	98	0.16	94
O=[N+]([O-])c1ccc(/C=N/n2c(CO)nc3ccccc32)s1	.	7	.	12	.	.
COc1cc(CSc2nnnn2-c2ccc(C)cc2)cc(OC)c1OC	85	21	60	15	-1.9	86
